In the library only some 3.1% were active in any assay of this set; here they are far more common.
Yeast life ext: extends the lifespan of yeast | S. cerevisiae growth with nicotinamide, OD615; deaD strain in restrictive glucose medium | inhibition of the nicotinamide effect, % at 10 µM | actives 0.68% (n = 130,000) | AID 775;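 active = inhibition above a set limit, placed 3 SD over the median of all compounds, cut at about 26% in these data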
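Assay system: DeaD-strain S. cerevisiae. Medium: CSMM-D glucose medium, restrictive. Reagent: nicotinamide, 1.5 mM, co-present with compound. Compound: 10 µM single point, 0.25% DMSO. Schedule: culture preincubation 4 h, compound exposure 48 h, both 30 °C. Detection: absorbance at 615 nm.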
Ins promoter up: MIN6 insulin promoter up-regulation | MIN6 insulin promoter-GFP reporter, high-content imaging; active compounds read high | actives 0.3% (n = 190,000) | AID 1625 | z-score at 5 µM;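 active = z-score above 3 at 5 µM with at least 500 cells counted in the well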
RAM inhibit: yeast RAM network inhibition; inhibition, % at 50 µM; actives 1.8% (n = 190,000); S. cerevisiae dse1pr::URA3 reporter, 5-FOA growth OD615, 2 d; analog-sensitive cbk1-as2 kinase mutant strain;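 active = inhibition above a set limit, 3 SD over mean compound inhibition, cut at about 8.4% in these data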;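 also: inhibition rescues growth on 5-FOA so higher OD means more RAM inhibition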
INS promoter inh: TRM-6 insulin promoter activity inhibition; actives 0.9% (n = 130,000); inhibition, % at 2 µM; TRM-6 cells, insulin promoter-eGFP reporter, imaging; reporter expression induced with tamoxifen;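 active = inhibition above the mean plus 3 SD, with well images judged a real hit on visual review, cut at about 60% in these data, passing the limit was not always enough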
Yeast growth inh: yeast BB579 growth reduction in restrictive medium; inhibition, % at 10 µM; actives 0.51% (n = 140,000); S. cerevisiae BB579 growth, OD615, 48 h; AID 804;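 active = inhibition above a set limit, 3 SD over the mean compound inhibition, cut at about 44% in these data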
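Test system: DeaD yeast strain BB579 / Buffer or medium: restrictive glucose-based CSMM-D medium / Doses: single 10 µM dose / Schedule: 4 h cell preincubation, 48 h compound exposure, 30 °C humidified / Technique: culture absorbance at 615 nm / Controls: amphotericin B positive control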
Numbers stand for hits.

Cc1ccc2c(c1)C(=NC1CCCCC1)c1cc3ccccc3nc1-2 was read as Yeast life ext inactive, Ins promoter up inactive, RAM inhibit inactive, INS promoter inh 91 and Yeast growth inh 60.
`Cc1ccc(NC(=S)Nc2ccc(Cl)c(Cl)c2)c(OC(F)F)c1` gave Yeast life ext inactive, Ins promoter up inactive, RAM inhibit inactive and Yeast growth inh 85.
Cc1ccc(S(=O)(=O)N[C@@H](Cc2ccccc2)C(=O)CCl)cc1 was read as Yeast life ext 49, RAM inhibit inactive, INS promoter inh inactive and Yeast growth inh inactive.
Screening Cc1ccc2cc(COC(=O)C3CCCO3)c(=O)[nH]c2c1 (configuration not stated) returned Yeast life ext inactive, Ins promoter up inactive, RAM inhibit inactive, INS promoter inh inactive and Yeast growth inh inactive.
`CCOC(=O)N1CCC(NC(=O)C(Cc2ccccc2)NC(=O)C2CCCCC2)CC1` (configuration not stated) gave Yeast life ext inactive, Ins promoter up inactive, RAM inhibit inactive, INS promoter inh inactive and Yeast growth inh inactive.
For COC(=O)c1[nH]c2ccc(F)cc2c1NS(=O)(=O)c1ccc(F)c(C)c1 the results were Yeast life ext inactive, Ins promoter up inactive, RAM inhibit 10, INS promoter inh inactive and Yeast growth inh inactive.
`CN1C(=O)CC(N2CCN(Cc3ccc(Cl)cc3)CC2)C1=O` (configuration not stated) gave Yeast life ext inactive, Ins promoter up 3.9, RAM inhibit inactive, INS promoter inh inactive and Yeast growth inh inactive.
For Cc1ccn2c(/C=N/OCc3cccc(F)c3)c(-c3ccc(Cl)cc3)nc2c1 the results were Yeast life ext inactive, RAM inhibit inactive, INS promoter inh inactive and Yeast growth inh inactive.
For O=C(O)C/C(=C\c1cccc(NC(=O)c2ccccc2Cl)c1)c1nc2ccccc2s1 the results were Ins promoter up inactive.
Screening CC(=O)c1ccc(NC(=O)CSc2ccc3nnc(-c4cccnc4)n3n2)cc1 returned Ins promoter up inactive, RAM inhibit inactive and INS promoter inh inactive.
Screening O=C1C2CCCCC2C(=O)N1c1ccc(NC2CCCCC2)c([N+](=O)[O-])c1 (configuration not stated) returned Yeast life ext inactive, Ins promoter up inactive, RAM inhibit inactive, INS promoter inh inactive and Yeast growth inh inactive.
`Cc1cc(C)c(NS(=O)(=O)c2ccc(NC(=O)CCC(=O)O)cc2)c(C)c1` gave Ins promoter up inactive, RAM inhibit inactive and INS promoter inh inactive.
CCCCSc1nc(O)c(C2OC(=O)c3c2ccc(OC)c3OC)c(=O)n1C (configuration not stated) was read as Yeast life ext 61, RAM inhibit inactive, INS promoter inh inactive and Yeast growth inh inactive.
Screening Cc1[nH]c2ccccc2c1N=Nc1ccccc1C(=O)O returned Yeast life ext inactive, Ins promoter up inactive, RAM inhibit 9.8, INS promoter inh inactive and Yeast growth inh inactive.
`N#CCCN(C(=O)COC(=O)c1cccc(S(=O)(=O)Nc2ccc([N+](=O)[O-])cc2)c1)c1ccccc1` gave Yeast life ext inactive, Ins promoter up inactive, RAM inhibit inactive, INS promoter inh 69 and Yeast growth inh inactive.
`COc1ccc(CC(=O)NNC(=O)CSc2nnc(Cc3ccc(OC)cc3)n2-c2ccccc2)cc1` gave Yeast life ext inactive, RAM inhibit inactive, INS promoter inh 71 and Yeast growth inh inactive.
`CCN1C(=O)C(CC(=O)Nc2ccccc2)S/C1=N\c1ccccn1` (configuration not stated) gave Ins promoter up inactive, RAM inhibit inactive and INS promoter inh inactive.
Screening CC(=O)Nc1nc(N2C(=O)c3ccccc3C2=O)n(-c2ccccc2)n1 returned Yeast life ext inactive, Ins promoter up inactive, RAM inhibit inactive, INS promoter inh 76 and Yeast growth inh inactive.
`C=CCNC(=S)Nc1cccc(N)c1` gave Ins promoter up inactive, RAM inhibit inactive and INS promoter inh inactive.
COc1ccc(NC(=O)c2ccc(C(=O)c3ccccc3)o2)cc1 was read as Yeast life ext inactive, Ins promoter up inactive, RAM inhibit inactive, INS promoter inh 90 and Yeast growth inh inactive.
Screening COc1cc(OC)c(NC(=O)c2c(-c3ccccc3)noc2C)cc1Cl returned Yeast life ext inactive, Ins promoter up inactive, RAM inhibit inactive, INS promoter inh 79 and Yeast growth inh inactive.
Screening COc1ccc(C(O)C(CN2CCOCC2)c2ccccc2)cc1F (configuration not stated) returned Yeast life ext inactive, Ins promoter up inactive, RAM inhibit inactive, INS promoter inh inactive and Yeast growth inh inactive.
Screening COc1ccc(NC(=O)c2ccc(CNS(=O)(=O)c3cccc(OC)c3)cc2)cc1 returned Yeast life ext inactive, Ins promoter up inactive, RAM inhibit inactive, INS promoter inh inactive and Yeast growth inh inactive.
CC(=O)N1CCN(c2ccc(OC[C@H]3CO[C@](Cn4ccnc4)(c4ccc(Cl)cc4Cl)O3)cc2)CC1 was read as Yeast life ext inactive, Ins promoter up inactive, RAM inhibit inactive, INS promoter inh inactive and Yeast growth inh 93.
For Cc1ccc(C(=O)NCC(=O)OCC(=O)Nc2ccccc2[N+](=O)[O-])cc1 the results were Yeast life ext inactive, Ins promoter up inactive, RAM inhibit inactive, INS promoter inh inactive and Yeast growth inh inactive.
Screening Cc1cc(NS(=O)(=O)c2ccc(NC(=O)c3cc4c(=O)n5ccccc5nc4s3)cc2)nc(C)n1 returned Ins promoter up inactive, RAM inhibit 9.0 and INS promoter inh inactive.
For COCCn1c(SCC(=O)Nc2ccc(C)cc2)nc2c(oc3ccccc32)c1=O the results were Yeast life ext 85, Ins promoter up inactive, RAM inhibit inactive, INS promoter inh inactive and Yeast growth inh inactive.
COc1ccc(C(=O)/C=C/N2CCCCC2)cc1OC was read as Yeast life ext inactive, Ins promoter up inactive, RAM inhibit inactive, INS promoter inh inactive and Yeast growth inh 53.
For Clc1cccc(Cl)c1CNc1ccc(N2CCCC2)cc1 the results were Ins promoter up inactive and RAM inhibit inactive.
`CCN(CC)c1nc(OCCNC(=O)Nc2ccccc2)nc(N(CC)CC)n1` gave Yeast life ext inactive, Ins promoter up inactive, RAM inhibit inactive, INS promoter inh 71 and Yeast growth inh inactive.
For CCCCCCSc1nc(O)c(C2OC(=O)c3c2ccc(OC)c3OC)c(=O)n1-c1ccccc1 (configuration not stated) the results were Yeast life ext inactive, Ins promoter up inactive, RAM inhibit 8.6, INS promoter inh inactive and Yeast growth inh inactive.
For O=C(c1ccco1)N1CCn2cccc2C1c1ccccc1 (configuration not stated) the results were Ins promoter up inactive, RAM inhibit inactive and INS promoter inh inactive.
`O=S(=O)(Nn1cnnc1)c1ccc2ccccc2c1` gave Ins promoter up inactive and RAM inhibit inactive.
CCN(CC)CCN1C(=O)c2oc3ccccc3c(=O)c2C1c1ccccc1 (configuration not stated) was read as Yeast life ext inactive, Ins promoter up 3.7, RAM inhibit inactive, INS promoter inh inactive and Yeast growth inh inactive.
Screening Cc1ccc(S(=O)(=O)N2CCC(=O)N(C(COCc3cccc(C)c3)C(C)C)CC2)cc1 (configuration not stated) returned Yeast life ext inactive, Ins promoter up inactive, RAM inhibit inactive, INS promoter inh inactive and Yeast growth inh inactive.
Cc1cccc(C(=O)NC(CC(=O)O)c2ccc(OC3CCCC3)cc2)c1[N+](=O)[O-] (configuration not stated) was read as RAM inhibit inactive and INS promoter inh inactive.
`Cc1cccc2c1N(CCCOc1ccc(C(C)(C)C)cc1)C(=O)C2=O` gave Yeast life ext inactive, Ins promoter up inactive, RAM inhibit 11 and Yeast growth inh inactive.
Screening CN(C)c1ccc(/C=C/c2ccc3c4ccccc4ccc3[n+]2-c2ccccc2)cc1 returned Ins promoter up inconclusive and RAM inhibit inactive.

Compound activity as filed in PubChem BioAssay.
